Converted amounts (≈) assume the structure as drawn. The source made the active and inactive calls. The rule behind the calls is not given here.
Experiments:
[1] = tested on: Staphylococcus aureus; test: Antibacterial activity against Staphylococcus aureus at 25 ug/ml incubated for 24 hrs by agar well diffusion method; assay type: functional; conditions: read-out: DIZ
Procedure, shortened: (§1)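 Bacteria grown in nutrient broth at 37 °C for 24 h, then subcultured at room temperature. Compounds dissolved in DMSO at 5 mg mL⁻¹ and 5–20 µL added to 6 mm wells, giving 25, 50, 75, 100 µg per well. Gentamicin was the positive control and DMSO the negative control. Plates held at 37 °C for 24 h, then inhibition zone diameter (mm) measured. Values are means of three determinations.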

[2] = tested on: Staphylococcus aureus; test: Antibacterial activity against Staphylococcus aureus at 50 ug/ml incubated for 24 hrs by agar well diffusion method; assay type: functional; conditions: read-out: DIZ; procedure, shortened: as §1
[3] = tested on: Staphylococcus aureus; test: Antibacterial activity against Staphylococcus aureus at 75 ug/ml incubated for 24 hrs by agar well diffusion method; assay type: functional; conditions: read-out: DIZ; procedure, shortened: as §1
[4] = tested on: Staphylococcus aureus; test: Antibacterial activity against Staphylococcus aureus at 100 ug/ml incubated for 24 hrs by agar well diffusion method; assay type: functional; conditions: read-out: DIZ; procedure, shortened: as §1
[5] = tested on: Bacillus subtilis; test: Antibacterial activity against Bacillus subtilis at 25 ug/ml incubated for 24 hrs by agar well diffusion method; assay type: functional; conditions: for zone of inhibition at 25 µg/mL: read-out: DIZ; procedure, shortened: as §1
[6] = tested on: Bacillus subtilis; test: Antibacterial activity against Bacillus subtilis at 50 ug/ml incubated for 24 hrs by agar well diffusion method; assay type: functional; conditions: for zone of inhibition at 50 µg/mL: read-out: DIZ; procedure, shortened: as §1
[7] = tested on: Bacillus subtilis; test: Antibacterial activity against Bacillus subtilis at 75 ug/ml incubated for 24 hrs by agar well diffusion method; assay type: functional; conditions: read-out: DIZ; procedure, shortened: as §1
[8] = tested on: Bacillus subtilis; test: Antibacterial activity against Bacillus subtilis at 100 ug/ml incubated for 24 hrs by agar well diffusion method; assay type: functional; conditions: read-out: DIZ; procedure, shortened: as §1
[9] = tested on: Escherichia coli; test: Antibacterial activity against Escherichia coli at 25 ug/ml incubated for 24 hrs by agar well diffusion method; assay type: functional; conditions: read-out: DIZ; procedure, shortened: as §1
[10] = tested on: Escherichia coli; test: Antibacterial activity against Escherichia coli at 50 ug/ml incubated for 24 hrs by agar well diffusion method; assay type: functional; conditions: read-out: DIZ; procedure, shortened: as §1
[11] = tested on: Escherichia coli; test: Antibacterial activity against Escherichia coli at 75 ug/ml incubated for 24 hrs by agar well diffusion method; assay type: functional; conditions: read-out: DIZ; procedure, shortened: as §1
[12] = tested on: Escherichia coli; test: Antibacterial activity against Escherichia coli at 100 ug/ml incubated for 24 hrs by agar well diffusion method; assay type: functional; conditions: read-out: DIZ; procedure, shortened: as §1
[13] = tested on: Klebsiella pneumoniae; test: Antibacterial activity against Klebsiella pneumoniae at 25 ug/ml incubated for 24 hrs by agar well diffusion method; assay type: functional; conditions: for zone of inhibition at 25 µg/mL: read-out: DIZ; procedure, shortened: as §1
[14] = tested on: Klebsiella pneumoniae; test: Antibacterial activity against Klebsiella pneumoniae at 50 ug/ml incubated for 24 hrs by agar well diffusion method; assay type: functional; conditions: for zone of inhibition at 50 µg/mL: read-out: DIZ; procedure, shortened: as §1
[15] = tested on: Klebsiella pneumoniae; test: Antibacterial activity against Klebsiella pneumoniae at 75 ug/ml incubated for 24 hrs by agar well diffusion method; assay type: functional; conditions: for zone of inhibition at 75 µg/mL: read-out: DIZ; procedure, shortened: as §1
[16] = tested on: Klebsiella pneumoniae; test: Antibacterial activity against Klebsiella pneumoniae at 100 ug/ml incubated for 24 hrs by agar well diffusion method; assay type: functional; conditions: for zone of inhibition at 100 µg/mL: read-out: DIZ; procedure, shortened: as §1
[17] = tested on: Aspergillus niger; test: Antifungal activity against Aspergillus niger at 25 ug/ml incubated for 48 hrs by agar well diffusion method; assay type: functional; conditions: read-out: DIZ
Procedure, shortened: (§2)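 Compounds dissolved in DMSO at 5 mg mL⁻¹ and 5–20 µL added to 6 mm wells, giving 25, 50, 75, 100 µg per well. Bavistin was the positive control and DMSO the negative control. Plates incubated at 28 °C for 48 h, then inhibition zone diameter (mm) measured. Values are means of three determinations.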

[18] = tested on: Aspergillus niger; test: Antifungal activity against Aspergillus niger at 50 ug/ml incubated for 48 hrs by agar well diffusion method; assay type: functional; conditions: read-out: DIZ; procedure, shortened: as §2
[19] = tested on: Aspergillus niger; test: Antifungal activity against Aspergillus niger at 75 ug/ml incubated for 48 hrs by agar well diffusion method; assay type: functional; conditions: read-out: DIZ; procedure, shortened: as §2
[20] = tested on: Aspergillus niger; test: Antifungal activity against Aspergillus niger at 100 ug/ml incubated for 48 hrs by agar well diffusion method; assay type: functional; conditions: read-out: DIZ; procedure, shortened: as §2
[21] = tested on: Candida albicans; test: Antifungal activity against Candida albicans at 25 ug/ml incubated for 48 hrs by agar well diffusion method; assay type: functional; conditions: for zone of inhibition at 25 µg/mL: read-out: DIZ; procedure, shortened: as §2
[22] = tested on: Candida albicans; test: Antifungal activity against Candida albicans at 50 ug/ml incubated for 48 hrs by agar well diffusion method; assay type: functional; conditions: for zone of inhibition at 50 µg/mL: read-out: DIZ; procedure, shortened: as §2
[23] = tested on: Candida albicans; test: Antifungal activity against Candida albicans at 75 ug/ml incubated for 48 hrs by agar well diffusion method; assay type: functional; conditions: read-out: DIZ; procedure, shortened: as §2
[24] = tested on: Candida albicans; test: Antifungal activity against Candida albicans at 100 ug/ml incubated for 48 hrs by agar well diffusion method; assay type: functional; conditions: read-out: DIZ; procedure, shortened: as §2
[25] = tested on: Fusarium oxysporum; test: Antifungal activity against Fusarium oxysporum at 25 ug/ml incubated for 48 hrs by agar well diffusion method; assay type: functional; conditions: for zone of inhibition at 25 µg/mL: read-out: DIZ; procedure, shortened: as §2
[26] = tested on: Fusarium oxysporum; test: Antifungal activity against Fusarium oxysporum at 50 ug/ml incubated for 48 hrs by agar well diffusion method; assay type: functional; conditions: for zone of inhibition at 50 µg/mL: read-out: DIZ; procedure, shortened: as §2
[27] = tested on: Fusarium oxysporum; test: Antifungal activity against Fusarium oxysporum at 75 ug/ml incubated for 48 hrs by agar well diffusion method; assay type: functional; conditions: read-out: DIZ; procedure, shortened: as §2
[28] = tested on: Fusarium oxysporum; test: Antifungal activity against Fusarium oxysporum at 100 ug/ml incubated for 48 hrs by agar well diffusion method; assay type: functional; conditions: read-out: DIZ; procedure, shortened: as §2
[29] = tested on: Erythrocyte; test: Anti-inflammatory activity in human RBC assessed as inhibition of hypotonic solution-induced hemolysis after 10 mins by spectrophotometric method; assay type: functional, cell-based
Procedure, shortened: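 Human blood (heparinized) washed with 0.9% saline, packed cells made into a 40% v/v stock in isotonic phosphate buffer (154 mM NaCl, 10 mM sodium phosphate, pH 7.4). Stock RBC mixed with hypotonic buffer (50 mM NaCl, 10 mM phosphate, pH 7.4) plus sample at 20–100 µg mL⁻¹.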

SMILES	zone of inhibition at 25 µg/mL [1]	zone of inhibition at 50 µg/mL [2]	zone of inhibition at 75 µg/mL [3]	zone of inhibition at 100 µg/mL [4]	zone of inhibition at 75 µg/mL [7]	zone of inhibition at 100 µg/mL [8]	zone of inhibition at 25 µg/mL [9]	zone of inhibition at 50 µg/mL [10]	zone of inhibition at 75 µg/mL [11]	zone of inhibition at 100 µg/mL [12]	zone of inhibition at 25 µg/mL [17]	zone of inhibition at 50 µg/mL [18]	zone of inhibition at 75 µg/mL [19]	zone of inhibition at 100 µg/mL [20]	zone of inhibition at 75 µg/mL [23]	zone of inhibition at 100 µg/mL [24]	zone of inhibition at 75 µg/mL [27]	zone of inhibition at 100 µg/mL [28]	IC50 [29]	zone of inhibition at 25 µg/mL [5]	other results
O=c1c2ccccc2oc2cc(O)ccc12	4 mm	7 mm	11 mm	14 mm	6 mm	10 mm	3 mm	7 mm	11 mm	13 mm	4 mm	7 mm	9 mm	11 mm	6 mm	10 mm	5 mm	9 mm	90 µg/mL (≈ 424 µM)	–	diameter of the inhibition zone (DIZ) [5]: inactive; diameter of the inhibition zone (DIZ) [6]: inactive; diameter of the inhibition zone (DIZ) [13]: inactive; diameter of the inhibition zone (DIZ) [14]: inactive; diameter of the inhibition zone (DIZ) [15]: inactive; diameter of the inhibition zone (DIZ) [16]: inactive; diameter of the inhibition zone (DIZ) [21]: inactive; diameter of the inhibition zone (DIZ) [22]: inactive; diameter of the inhibition zone (DIZ) [25]: inactive; diameter of the inhibition zone (DIZ) [26]: inactive
CC(C)(C)OC(=O)N[C@@H](CS)C(=O)Oc1ccc2c(=O)c3ccccc3oc2c1	20 mm	28 mm	32 mm	34 mm	29 mm	34 mm	18 mm	26 mm	30 mm	34 mm	18 mm	26 mm	31 mm	34 mm	28 mm	34 mm	30 mm	35 mm	32 µg/mL (≈ 77 µM)	20 mm	zone of inhibition at 50 µg/mL [6]: 26 mm; zone of inhibition at 25 µg/mL [13]: 18 mm; zone of inhibition at 50 µg/mL [14]: 24 mm; zone of inhibition at 75 µg/mL [15]: 30 mm; zone of inhibition at 100 µg/mL [16]: 34 mm; zone of inhibition at 25 µg/mL [21]: 17 mm; zone of inhibition at 50 µg/mL [22]: 22 mm; zone of inhibition at 25 µg/mL [25]: 18 mm; zone of inhibition at 50 µg/mL [26]: 24 mm
CC(C)[C@H](NC(=O)OC(C)(C)C)C(=O)Oc1ccc2c(=O)c3ccccc3oc2c1	10 mm	13 mm	17 mm	22 mm	19 mm	22 mm	8 mm	13 mm	18 mm	20 mm	7 mm	13 mm	16 mm	20 mm	15 mm	21 mm	20 mm	23 mm	76 µg/mL (≈ 185 µM)	7 mm	zone of inhibition at 50 µg/mL [6]: 13 mm; zone of inhibition at 25 µg/mL [13]: 5 mm; zone of inhibition at 50 µg/mL [14]: 11 mm; zone of inhibition at 75 µg/mL [15]: 19 mm; zone of inhibition at 100 µg/mL [16]: 24 mm; zone of inhibition at 25 µg/mL [21]: 10 mm; zone of inhibition at 50 µg/mL [22]: 13 mm; zone of inhibition at 25 µg/mL [25]: 9 mm; zone of inhibition at 50 µg/mL [26]: 14 mm
C[C@H](NC(=O)OC(C)(C)C)C(=O)Oc1ccc2c(=O)c3ccccc3oc2c1	6 mm	10 mm	14 mm	19 mm	19 mm	22 mm	17 mm	14 mm	20 mm	23 mm	8 mm	12 mm	15 mm	18 mm	15 mm	17 mm	14 mm	18 mm	70 µg/mL (≈ 183 µM)	8 mm	zone of inhibition at 50 µg/mL [6]: 14 mm; zone of inhibition at 25 µg/mL [13]: 6 mm; zone of inhibition at 50 µg/mL [14]: 13 mm; zone of inhibition at 75 µg/mL [15]: 19 mm; zone of inhibition at 100 µg/mL [16]: 22 mm; zone of inhibition at 25 µg/mL [21]: 7 mm; zone of inhibition at 50 µg/mL [22]: 12 mm; zone of inhibition at 25 µg/mL [25]: 6 mm; zone of inhibition at 50 µg/mL [26]: 10 mm
C[C@H](N)C(=O)Oc1ccc2c(=O)c3ccccc3oc2c1.Cl	9 mm	13 mm	19 mm	22 mm	19 mm	23 mm	15 mm	19 mm	22 mm	26 mm	8 mm	12 mm	15 mm	18 mm	15 mm	17 mm	16 mm	18 mm	78 µg/mL	11 mm	zone of inhibition at 50 µg/mL [6]: 16 mm; zone of inhibition at 25 µg/mL [13]: 8 mm; zone of inhibition at 50 µg/mL [14]: 16 mm; zone of inhibition at 75 µg/mL [15]: 23 mm; zone of inhibition at 100 µg/mL [16]: 28 mm; zone of inhibition at 25 µg/mL [21]: 7 mm; zone of inhibition at 50 µg/mL [22]: 12 mm; zone of inhibition at 25 µg/mL [25]: 6 mm; zone of inhibition at 50 µg/mL [26]: 10 mm

— ChEMBL document CHEMBL4261538, “Synthesis and molecular docking studies of xanthone attached amino acids as potential antimicrobial and anti-inflammatory agents” (Medchemcomm, 2017)
